Reference: ChEMBL document CHEMBL4513216, “Probing the Open Global Health Chemical Diversity Library for Multistage-Active Starting Points for Next-Generation Antimalarials” (ACS Infect Dis, 2020)

Test: Toxicity liver stage against HepG2, at 10uM
Type: cell-based
Set-up: test concentration 10 uM, cell line HepG2-A16-CD81EGFP
Settings: human, HepG2-A16-CD81EGFP cells; read-out: INHIBITION
Method in brief: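 Uninfected HepG2-A16-CD81EGFP cells, 3 × 10^3 per well, 1536-well, plated on prespotted compound at 10 μM final, parasite-free screening media added to match infected plates; puromycin 10 μM positive, DMSO 0.5% negative; run in parallel with 48 h PbLuc assay at 37 °C, 5% CO2; viability by CellTiter-Glo luminescence, normalized to controls.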

Row | Compound | cytotoxicity at 10 µM [%]
1 | Cc1nn(CC(O)CN2CCc3ccccc3C2)c(=O)c(C#N)c1C (stereo not given) | 8.27
2 | O[C@@H]1C[C@@H](c2nc(-c3ccccc3)no2)N(CC2CCCCC2)C1 | -2.74
3 | CC1(C)CNC(=O)CN(C(=O)Cc2ccccc2)C1 | -6.92
4 | O=C(Cc1cnc(-n2cccc2)s1)NCCCO | -3.14
5 | Cc1n[nH]c2nc(-c3cccc(Cl)c3)cc(C(=O)O)c12 | -1.05
6 | O=c1ccc(-n2ccnc2)nn1CCNS(=O)(=O)c1ccc(F)c(Cl)c1 | -4.39
7 | CNC(=O)c1nnn(-c2ccccc2F)c1-c1ccccn1 | -4.21
8 | O=c1ccc2c(n1Cc1cccnc1)CCC(NCc1cccnc1)C2 (stereo not given) | 19.2
9 | CC(C)NC(=O)[C@]12COC[C@H]1CN(Cc1cnn(C)c1)C2 | 3.63
10 | O=c1[nH]c2nc(N3CCSCC3)ncc2c(=O)n1-c1ccc(F)cc1 | 9.82
11 | O=c1cc2c(nn1CN1CCOCC1)CCC2 | 1.31
12 | Cn1cnc2c1C(COCC1CC1)CN(Cc1ccsc1)C2 (stereo not given) | -5.07
13 | Cc1ccc(NC(=O)c2cccc(OCc3nnnn3C)c2)nc1 | 4.4
14 | CC1(C(N)=O)CN(CC2CCC2)CCO1 (stereo not given) | 2.04
15 | CNC(=O)c1cc(C)nc(C2(C)CCCN2c2cc(C)ncn2)n1 (stereo not given) | 2.15
16 | Cc1nccn1CCNC(=O)C1(C)CC(c2ccccc2)=NO1 (stereo not given) | 8.46
17 | COc1ccccc1CNC(=O)c1ccccc1-n1cnc(CN)c1 | -10.6
18 | CC(O)c1cn(Cc2ccccc2)nn1 (stereo not given) | 7.62
19 | CCc1cc2c(N3CCCC(c4ccn[nH]4)C3)ncnc2s1 (stereo not given) | 15.7
20 | COc1ccc(C(CN2CCN(C)CC2)Nc2ncccn2)cc1 (stereo not given) | 5.54
21 | COCCNc1nc(-c2ccc(S(=O)(=O)N3CCCCC3)cc2)cs1 | -42
22 | Cn1cc(CCC(=O)NCc2ccccc2OC(C)(C)C)cn1 | 6.67

Row | Compound | cytotoxicity at 10 µM [%]
23 | COCCN1CC(=O)N(C(C)C)C(C)(C)C1 | 1.31
24 | Cc1cccn2cc(CN3CCC(N4CCN(C)C4=O)CC3)nc12 | 7.31
25 | CCCc1c(C(=O)N2CCN(c3cnccn3)CC2)cnn1C | 9.77
26 | O=C(NCc1cc(F)ccc1F)Nc1ccn(CC(F)F)n1 | -3.06
27 | CC(C)C(NCc1ccc(Cn2cncn2)cc1)c1ccccc1 (stereo not given) | 4.1
28 | N#CCCN(CC1CCOC1)Cn1ccc(-c2ccsc2)n1 (stereo not given) | -2.68
29 | Cc1csc(C(C)(C)NCCNS(C)(=O)=O)n1 | 4.61
30 | O=C(NCC1CCS(=O)(=O)C1)c1ccco1 (stereo not given) | -7
31 | COCCn1cc(NC(=O)N(CCC(N)=O)Cc2ccccc2)cn1 | -4.72
32 | COc1ccc2cc(C(=O)NCCc3nc(C)no3)[nH]c2c1 | 9.63
33 | CCc1nccn1C1CCCN(C(=O)CCc2nc(C(C)C)no2)C1 (stereo not given) | 5.93
34 | O=C(Nc1nncs1)N1CCC(c2ccc(O)cc2)CC1 | -7.55
35 | OCCOc1ccc(NCc2cccc3cn[nH]c23)cn1 | -4.13
36 | Cc1ccc(S(=O)(=O)NCCNC(=O)c2ccoc2)cc1C | -3.26
37 | CCC(O)CN1CCN(C(=O)c2cnn(-c3ccccc3F)c2)CC1 (stereo not given) | -3.69
38 | COc1ccc(C(=O)N(CCC#N)Cc2ccccn2)cc1 | 13.1
39 | CCC(CC)c1cc(CNC(=O)N2CCCC(c3ncc[nH]3)C2)on1 (stereo not given) | -2.02
40 | CC(C)C(O)C(C)(C)CNC(=O)NCc1ccc(-n2cncn2)cc1 (stereo not given) | -8.14
41 | Cn1cc(Br)c(=O)c(NS(=O)(=O)c2ccccc2F)c1 | -2.62
42 | CCN(C(=O)COc1nc(C(C)(C)C)no1)C1CC1 | 3.2
43 | COc1ccc2cccc(CC(=O)NCc3n[nH]c(=O)[nH]3)c2c1 | -3.22
44 | O=C(NCCCO)Nc1cccc(C[S+]([O-])Cc2ccccc2)c1 (stereo not given) | -1.06

Row | Compound | cytotoxicity at 10 µM [%]
45 | NC(=O)Cn1ccc(NC(=O)C2(c3cccc(Cl)c3)CC2)n1 | 0.217
46 | CCOc1ccccc1CNC(=O)N(CC)C(C)c1cccnc1 (stereo not given) | -3.64
47 | O=C(Nc1cc(Cl)ccc1Cl)NC1CCN(C2CCOC2)CC1 (stereo not given) | 6.8
48 | CSC(C)C(=O)N1CCN(CCO)CC1 (stereo not given) | -6.69
49 | COCCCOC1CN(C(=O)c2[nH]nc3c2CCCC3)C1 | 8.11
50 | CC(=O)c1cc(C(=O)NC2(c3ccc(Br)cc3)CC2)n(C)c1 | 5.78
51 | Cc1cc(C)c(CNc2cnc3ccccc3n2)c(=O)[nH]1 | 41.8
52 | CC(Cn1ccnc1)NS(=O)(=O)Cc1ccc(F)cc1 (stereo not given) | 5.36
53 | CN(CCn1cccn1)S(=O)(=O)c1ccc(C#N)cc1 | -4.81
54 | COc1cccc(OCc2nnc3n2N=C(C(C)(C)C)CS3)c1 | 4.4
55 | CC(Cn1cccn1)NCc1csc(-c2ccc(F)cc2)n1 (stereo not given) | -67.9
56 | COc1ccccc1OCC(=O)Nc1ncccc1Cl | -3.61
57 | Cn1nc2c(cc1=O)CN(CCc1nc3ccccc3c(=O)[nH]1)CC2 | -10.9
58 | O=C(CCN1CCC(C(=O)c2cc(F)ccc2F)CC1)NC1CC1 | -7.74
59 | Cc1nnc2n1CCN(C(=O)c1cn(-c3ccccc3Cl)nn1)C2 | -4.55
60 | Cc1nnc([C@@]23CCO[C@@H]2CCN(S(=O)(=O)c2cccnc2)C3)o1 | -103
61 | O=C(c1ccncc1)N1CCc2c(COCC3CC3)cncc2C1 | -78.7
62 | Cn1cc(-c2cnc(N3CCOCC3)nc2)cc1C(=O)NC1CC1 | -80.4
63 | CCC(CC)NC(=O)c1ccc2nnc(C3CCN(S(C)(=O)=O)C3)n2c1 (stereo not given) | 3.25
64 | CCCc1nccn1-c1cccc(CN2CCCC2)c1 | -4.87
65 | CCCC1C=CCN1C(=O)c1cc(COc2ccccc2)[nH]n1 (stereo not given) | 9.8
66 | CN(C)C(C(=O)NCC(F)(F)F)c1cccc(F)c1 (stereo not given) | -2.49

Row | Compound | cytotoxicity at 10 µM [%]
67 | CC(C)N1CC(C(=O)N2CCN(CCn3cccc3)CC2)CC1=O (stereo not given) | -4.97
68 | CCc1nc(N2CCCC(CO)(CCOC)C2)ncc1C (stereo not given) | 4.93
69 | O=C(CCc1cc2n(n1)CCN(CCCn1cccc1)C2)N1CCCC1 | -15.4
70 | O=C(CCc1cc(Cl)no1)N1CCN(CCn2cncn2)CC1 | -1.84
71 | Cc1nc2c(c(=O)[nH]1)CN(C(=O)CC[C@@H]1CCCN3CCCC[C@H]13)C2 | 17
72 | CCN1CCC(CNC(=O)C(c2ccc(F)cc2)N(C)C)(N(C)C)CC1 (stereo not given) | -0.288
73 | O=C(COc1cccc(F)c1)N1C[C@@H](CN2CCCC2)C[C@H](CO)C1 | 3.94
74 | COCCC1(CO)CCCN(C(=O)CCC(F)(F)F)C1 (stereo not given) | -2.86
75 | O=C(O)c1ccc(CNC(=O)C2CCN(Cc3ccco3)CC2)s1 | -0.861
76 | C=C(C)COc1ccc(C(=O)N(C)C(C)c2ccon2)cc1 (stereo not given) | 4.18
77 | Cn1cc(CN2CC[C@@H]3[C@@H](CCC(=O)N3CCc3ccccc3)C2)cn1 | -1.45
78 | CCNC(=O)[C@@H]1C[C@H](N)CN1C(=O)Cc1cc(C)ccc1C | 2.43
79 | Fc1ccc(Cn2ncc3c2CN(c2ncccn2)C3)cc1 | 1.5
80 | COCC(NC1CCN(CC(C)C)CC1)c1ccnn1C (stereo not given) | 4.22
81 | Cc1ccc(C(C(=O)O)N2CCCN(Cc3ccccn3)CC2)c(F)c1 (stereo not given) | -1.62
82 | CN1CCCC2(CCN(S(=O)(=O)c3ccc(-c4cnco4)s3)C2)C1=O (stereo not given) | 5.84
83 | COc1ccc(F)c(F)c1C(=O)N1C[C@@H](CN(C)CCO)[C@@H](CO)C1 | -1.02
84 | CN(C)CCC1CCCCN1Cc1cnn(C)c1C1CC1 (stereo not given) | 2.84
85 | Cc1ccc(C)c2c(O)cc(CN3CCNC(=O)C3C)nc12 (stereo not given) | -1.66
86 | COc1ccc(NC(=O)Cn2nc(C)c(C)cc2=O)cc1Cl | -6.47
87 | COc1ccc(NC(=O)Cn2nc(C)c(C)cc2=O)cc1 | 4.2
88 | CS(=O)(=O)N1CCC(Oc2ccc(C(=O)NC3CCOC3)cc2Cl)CC1 (stereo not given) | -4.88

Row | Compound | cytotoxicity at 10 µM [%]
89 | Cc1nnc(CNCC2(O)CCCN(Cc3ccc(F)c(F)c3)C2=O)[nH]1 (stereo not given) | -6.79
90 | COc1ccc(CC2(C(=O)O)CCN(c3nc(C)ncc3C)CC2)cc1 | -21.8
91 | CN1CCN(Cc2nc3ccccc3[nH]2)[C@H]2CS(=O)(=O)C[C@H]21 | 20.5
92 | O=C1OC2(CCN(C3CCCOC3)CC2)CN1CCc1ccccc1 (stereo not given) | -17.5
93 | Cc1ccc(C#N)c(N2CCC(c3nccn3CCN(C)C)CC2)n1 | -5.47
94 | COCc1nc(C(=O)NS(=O)(=O)c2ccc(F)cc2F)cs1 | -8.51
95 | CCn1ccnc1CN1CCCN(C(=O)c2csc(C)n2)CC1 | -2.84
96 | CCOCC(O)CN1CCN(C(=O)c2cc(F)ccc2C)CC1 (stereo not given) | -6.69
97 | CC(=O)NCc1ccc(C(=O)N2CCCC2c2cnn(C)c2)o1 (stereo not given) | -8.67
98 | COc1cccc(CNC(=O)N2CCN(Cc3cc(C)on3)CC2)c1 | -1.58
99 | CCc1noc(C(C)N2CCC(C(=O)Nc3cnn(CC)c3)CC2)n1 (stereo not given) | 2.21
100 | CN1CCc2c(C#N)c(NCC3CCCO3)n3cnnc3c2C1 (stereo not given) | 4.48
101 | CC1CCN(CC(=O)NC2CCN(C(C)c3ccccc3)CC2)CC1 (stereo not given) | -6.36
102 | CNC(=O)C1(N2CCC[C@H]2C(=O)NC2CCCCC2)CCOCC1 | -1.25
103 | Cc1cc(C[C@@H]2CCC[C@H]2NCc2cc(F)ccc2F)on1 | -5.72
104 | c1ccc(CN2CC[C@@H]3O[C@@H](COCCN4CCCC4)CC[C@@H]32)nc1 | -80.6
105 | Cc1ccc(CN2C[C@@H]3COC[C@H](NS(C)(=O)=O)[C@@H]3C2)s1 | 0.354
106 | CC(=O)N1[C@H](Cn2cncn2)C[C@@H]2CN(CC3CC3)CC[C@@H]21 | -3.64
107 | COCCN1CC[C@]2(CN(Cc3ccccn3)C[C@H]2C)C1=O | 8.86
108 | CCCC(=O)N1CC[C@@H]2[C@H](CC1)N(Cc1cccnc1)CCS2(=O)=O | -8.63
109 | N#Cc1cccc(CN2CCC3(CC2)CC(c2ccncc2)C(=O)N3)c1 (stereo not given) | 3.44
110 | O=C([C@H]1COC[C@H]2CN(C3CCOCC3)C[C@H]21)N1CCCO1 | -4.68
